Columns and labels:
[1] = system: Mycobacterium tuberculosis; assay: Antimycobacterial activity against Mycobacterium bovis BCG by MABA; assay type: functional, variant bovis BCG
How it was run: (§1)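 Compounds in DMSO (100× highest final concentration), diluted in 7H9GC; tested at 100, 50, 10 and 1 µg/mL in triplicate, three experiments. Frozen inoculum diluted in 7H9GC. Read visually and spectrophotometrically. […], mean given. Visual MIC = lowest concentration preventing blue-to-pink change.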

[2] = system: Mycobacterium tuberculosis; assay: Antimycobacterial activity against Mycobacterium bovis BCG at 100 ug/mL after 24 to 48 hrs by MABA; assay type: functional; conditions: variant bovis BCG; how it was run: as §1
[3] = system: Mycobacterium tuberculosis; assay: Antimycobacterial activity against Mycobacterium bovis BCG at 50 ug/mL after 24 to 48 hrs by MABA; assay type: functional; conditions: variant bovis BCG; how it was run: as §1
[4] = system: Mycobacterium tuberculosis; assay: Antimycobacterial activity against Mycobacterium bovis BCG at 10 ug/mL after 24 to 48 hrs by MABA; assay type: functional; conditions: variant bovis BCG; how it was run: as §1
[5] = system: Mycobacterium tuberculosis; assay: Antimycobacterial activity against Mycobacterium bovis BCG at 1 ug/mL after 24 to 48 hrs by MABA; assay type: functional; conditions: variant bovis BCG; how it was run: as §1

Structure (SMILES): O=c1[nH]c(=O)n(COCCO)cc1Cl
- Inhibition [1]: 0%

Structure (SMILES): O=c1ccn(COCCO)c(=O)[nH]1
- Inhibition [1]: 0%

Structure (SMILES): Cc1cn(COCCO)c(=O)[nH]c1=O
- Inhibition [1]: 0%

Structure (SMILES): [N-]=[N+]=NC(CI)c1cn(COC(CO)CO)c(=O)[nH]c1=O (stereo unspecified)
- Inhibition [1]: 0%

Structure (SMILES): [N-]=[N+]=NC(CBr)c1cn(COC(CO)CO)c(=O)[nH]c1=O (stereo unspecified)
- Inhibition [1]: 0%

Structure (SMILES): [N-]=[N+]=NC(CI)c1cn(COCCO)c(=O)[nH]c1=O (stereo unspecified)
- inhibition at 100 µg/mL [2]: 50%
- inhibition at 50 µg/mL [3]: 50%

Structure (SMILES): [N-]=[N+]=NC(CBr)c1cn(COCCO)c(=O)[nH]c1=O (stereo unspecified)
- inhibition at 50 µg/mL [3]: 100%

Structure (SMILES): O=c1[nH]c(=O)n(COCCO)cc1I
- Inhibition [1]: 0%

Structure (SMILES): Nc1cn(COCCO)c(=O)[nH]c1=O
- inhibition at 100 µg/mL [2]: 50%
- inhibition at 50 µg/mL [3]: 50%

Structure (SMILES): CCCCCCCCCCC#Cc1cn(COCCO)c(=O)n(C#CCCCCCCCCCC)c1=O
- Inhibition [1]: 0%

Structure (SMILES): CCCCCCCCC#Cc1cn(COC(CO)CO)c(=O)[nH]c1=O
- inhibition at 10 µg/mL [4]: 60%
- inhibition at 100 µg/mL [2]: 100%
- inhibition at 50 µg/mL [3]: 100%

Structure (SMILES): CCCCCCCCCCC#Cc1cn(COC(CO)CO)c(=O)[nH]c1=O
- inhibition at 10 µg/mL [4]: 80%
- inhibition at 100 µg/mL [2]: 100%
- inhibition at 1 µg/mL [5]: 50%
- inhibition at 50 µg/mL [3]: 100%

Structure (SMILES): CCc1cn(COCCO)c(=O)[nH]c1=O
- Inhibition [1]: 0%

Structure (SMILES): CCCCCC#Cc1cn(COCCO)c(=O)[nH]c1=O
- Inhibition [1]: 0%

Structure (SMILES): O=c1[nH]c(=O)n(COCCO)cc1F
- Inhibition [1]: 0%

Structure (SMILES): O=c1[nH]c(=O)n(COCCO)cc1Br
- Inhibition [1]: 0%

Structure (SMILES): [N-]=[N+]=NC(CCl)c1cn(COC(CO)CO)c(=O)[nH]c1=O (stereo unspecified)
- Inhibition [1]: 0%

Structure (SMILES): [N-]=[N+]=NC(CCl)c1cn(COCCO)c(=O)[nH]c1=O (stereo unspecified)
- inhibition at 10 µg/mL [4]: 50%
- inhibition at 100 µg/mL [2]: 100%
- inhibition at 50 µg/mL [3]: 100%

Structure (SMILES): O=c1[nH]c(=O)n(COCCO)cc1[N+](=O)[O-]
- Inhibition [1]: 0%

Structure (SMILES): C=C(N=[N+]=[N-])c1cn(COCCO)c(=O)[nH]c1=O
- inhibition at 10 µg/mL [4]: 50%
- inhibition at 100 µg/mL [2]: 50%
- inhibition at 50 µg/mL [3]: 50%

Structure (SMILES): C=C(N=[N+]=[N-])c1cn(COC(CO)CO)c(=O)[nH]c1=O
- Inhibition [1]: 0%

Structure (SMILES): C=Cc1cn(COCCO)c(=O)[nH]c1=O
- Inhibition [1]: 0%

Structure (SMILES): C=Cc1cn(COC(CO)CO)c(=O)[nH]c1=O
- Inhibition [1]: 0%

Structure (SMILES): O=c1[nH]c(=O)n(COC(CO)CO)cc1I [IODACYCLUR]
- Inhibition [1]: 0%

Structure (SMILES): CO[C@H]1/C=C/O[C@@]2(C)Oc3c(C)c(O)c4c(O)c(c(/C=N/N5CCN(C)CC5)c(O)c4c3C2=O)NC(=O)/C(C)=C\C=C\[C@H](C)[C@H](O)[C@@H](C)[C@@H](O)[C@@H](C)[C@H](OC(C)=O)[C@@H]1C [RIFAMPIN]
- inhibition at 1 µg/mL [5]: 100%

Reference: ChEMBL document CHEMBL1146361, “Studies on acyclic pyrimidines as inhibitors of mycobacteria” (Bioorg Med Chem, 2007)
